In ChEMBL document CHEMBL4425177, “Effects of stereochemistry, saturation, and hydrocarbon chain length on the ability of synthetic constrained azacyclic sphingolipids to trigger nutrient transporter down-regulation, vacuolation, and cell death” (Bioorg Med Chem, 2016):

Assays:
[1] = tested on: FL5.12; experiment: Induction of vacuolation in mouse FL5.12A cells assessed as vacuolation score at 2.5 uM measured at 3 hrs by fluorescence microscopic analysis; type: functional
In short: (§1)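 FL5.12 cells treated at 2.5 µM. Nutrient transporter loss measured as mean ± SEM. Vacuolation scored semi-quantitatively from 0 to 84, roughly twice the percent of cytosol occupied by vacuoles, mean ± SEM.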

[2] = tested on: FL5.12; experiment: Downregulation of CD98 expression level in mouse FL5.12A cells at 2.5 uM measured at 3 hrs by flow cytometric analysis; type: functional; in short: as §1
[3] = tested on: FL5.12; experiment: Cytotoxicity against mouse FL5.12A cells after 48 hrs by DAPI staining-based flow cytometric analysis; type: functional, cell-based; settings: FL5.12, 48 h
[4] = tested on: FL5.12; experiment: Downregulation of CD98 expression level in mouse FL5.12A cells at 50 uM measured at 3 hrs by flow cytometric analysis
[5] = tested on: FL5.12; experiment: Induction of vacuolation in mouse FL5.12A cells assessed as vacuolation score at 50 uM measured at 3 hrs by fluorescence microscopic analysis; type: functional
[6] = tested on: FL5.12; experiment: Induction of vacuolation in mouse FL5.12A cells assessed as vacuolation score at 30 uM measured at 3 hrs by fluorescence microscopic analysis; type: functional
[7] = tested on: FL5.12; experiment: Downregulation of CD98 expression level in mouse FL5.12A cells at 30 uM measured at 3 hrs by flow cytometric analysis; type: functional

| SMILES | Activity [1] | Activity [2] [%] | IC50 [3] [µM] | Activity [4] [%] | Activity [5] | Activity [6] | Activity [7] [%] |
| --- | --- | --- | --- | --- | --- | --- | --- |
| CCCCCCCCc1ccc(CO[C@@H]2CN[C@@H](CO)C2)cc1.Cl | 33 | 63 | 2 |  |  |  |  |
| CCCCCCCCc1ccc(CO[C@H]2CN[C@H](CO)C2)cc1.Cl | 47 | 48 | 3 |  |  |  |  |
| CCCCCCCCc1ccc([C@H]2CCN[C@@H]2CO)cc1.Cl | 81 | 54 | 1.9 |  |  |  |  |
| CCCCCC/C=C/c1ccc([C@H]2CCN[C@@H]2CO)cc1.Cl | 84 | 58 | 1.7 |  |  |  |  |
| CCCCCCCCc1ccc([C@@H]2CCN[C@H]2CO)cc1.Cl | 53 | 47 | 1.7 |  |  |  |  |
| CCCCCCCCCCCC/C=C/c1ccc(CO[C@@H]2CN[C@@H](CO)C2)cc1.Cl | 8 | 19 | 5.1 |  |  |  |  |
| CCCC/C=C/c1ccc(CO[C@@H]2CN[C@@H](CO)C2)cc1.Cl | 0 | 30 | 5.5 |  |  |  |  |
| CCCCCCCCc1ccc([C@H]2CCN(C(C)=O)[C@@H]2CO)cc1 | 0 | 40 | 39.7 |  |  |  |  |
| CCCCCCCCCC/C=C/c1ccc(CO[C@@H]2CN[C@@H](CO)C2)cc1.Cl | 33 | 52 | 2.8 |  |  |  |  |
| CCCCCC/C=C/c1ccc([C@H]2CCN(C(C)=O)[C@@H]2CO)cc1 | 2 | 40 | 46.2 |  |  |  |  |
| CCCCCCCCCCCCc1ccc(CO[C@H]2CN[C@H](CO)C2)cc1.Cl | 30 | 14 | 3.9 |  |  |  |  |
| CCCCCCCCCCCCO[C@@H]1CN[C@@H](CO)C1.Cl | 53 | 57 | 1.2 |  |  |  |  |
| CCCCCCCCc1ccc(CO[C@H]2C[C@H](CO)N(C(C)=O)C2)cc1 |  |  | 29.7 | 37 | 1 |  |  |
| CCCCCCCCc1ccc(CO[C@@H]2C[C@@H](CO)N(C(=N)N)C2)cc1.Cl.Cl |  |  | 17.3 |  |  | 0 | 34 |
| CCCCCCCCCCCCCCc1ccc(CO[C@@H]2CN[C@@H](CO)C2)cc1.Cl | 4 | 12 | 10.5 |  |  |  |  |
| CCCCCCCCC/C=C/CO[C@@H]1CN[C@@H](CO)C1.Cl | 9 | 34 | 2.6 |  |  |  |  |
| CCCCCCCCCC/C=C/c1ccc(CO[C@H]2CN[C@H](CO)C2)cc1.Cl | 76 | 40 | 2.4 |  |  |  |  |

| SMILES | Activity [1] | Activity [2] [%] | IC50 [3] [µM] | Activity [4] [%] | Activity [5] | Activity [6] | Activity [7] [%] |
| --- | --- | --- | --- | --- | --- | --- | --- |
| CCCCCC/C=C/c1ccc(CO[C@H]2CN[C@H](CO)C2)cc1.Cl | 70 | 41 | 2.4 |  |  |  |  |
| CCCCCCCCC/C=C/CO[C@H]1CN[C@H](CO)C1.Cl | 20 | 30 | 3.3 |  |  |  |  |
| CCCC/C=C/c1ccc(CO[C@H]2CN[C@H](CO)C2)cc1.Cl | 5 | 9 | 5.7 |  |  |  |  |
| CCCCCCCCCCCC/C=C/c1ccc(CO[C@H]2CN[C@H](CO)C2)cc1.Cl | 1 | 20 | 7.3 |  |  |  |  |
| CCCCCCc1ccc(CO[C@@H]2CN[C@@H](CO)C2)cc1.Cl | 0 | 30 | 2.7 |  |  |  |  |
| CCCCCC/C=C/c1ccc(CO[C@@H]2CN[C@@H](CO)C2)cc1.Cl | 27 | 64 | 1.4 |  |  |  |  |
| CCCCCCCCc1ccc(CO[C@H]2C[C@H](CO)N(C(=N)N)C2)cc1.Cl.Cl |  |  | 14.2 |  |  | 0 | 35 |
| CCCCCC/C=C/c1ccc(CO[C@H]2C[C@H](CO)N(C)C2)cc1.Cl | 26 | 31 | 1.9 |  |  |  |  |
| CCCCCCCCCCc1ccc(CO[C@H]2CN[C@H](CO)C2)cc1.Cl | 36 | 28 | 3.6 |  |  |  |  |
| CCCCCCCCCCCCCCc1ccc(CO[C@H]2CN[C@H](CO)C2)cc1.Cl | 3 | 19 | 5.7 |  |  |  |  |
| CCCCCCCCCCCCc1ccc(CO[C@@H]2CN[C@@H](CO)C2)cc1.Cl | 3 | 13 | 10.1 |  |  |  |  |
| CCCCCCCCCCCCO[C@H]1CN[C@H](CO)C1.Cl | 36 | 45 | 2.5 |  |  |  |  |
| CCCCCCCCCCCCC/C=C/[C@@H](O)[C@H](CO)NC(C)=O (stereo in doubt; 9) |  |  | 33 | 47 | 0 |  |  |
| CCCCCCCCCCCCCCC[C@@H](O)[C@@H](N)CO [DIHYDROSPINGOSINE] | 38 | 47 | 3.5 |  |  |  |  |
| CCCCCCCCCCCCC/C=C/[C@@H](O)[C@H](CO)N(C)C [DIMETHYLSPINGOSINE] | 72 | 69 | 0.8 |  |  |  |  |
| CCCCCCCCc1ccc(CCC(N)(CO)CO)cc1 [FINGOLIMOD] | 82 | 68 | 2.4 |  |  |  |  |
| CCCCCCCCCCCCC/C=C/[C@@H](O)[C@@H](N)CO [SPHINGOSINE] | 57 | 48 | 3.6 |  |  |  |  |
